Assay results reported in ChEMBL document CHEMBL3286113, “New potent antibacterial oxazolidinone (MRX-I) with an improved class safety profile” (J Med Chem, 2014).
pIC50: −log10 of the molar value. Converted amounts (≈) assume the structure as drawn.

What was measured:
[1] = AUC (0 to infinity) in fasted human at 300 mg, po administered as single dose; type: ADME, organism-based; set-up: dose 300 mg, route oral, time infinity; conditions: plasma
Procedure, shortened: (§1)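 Single-dose, three-period Latin-square crossover in 12 healthy volunteers (6 of each gender). Each received single oral 300, 600 and 900 mg doses under fasting conditions, with a 1-week washout between doses. PK parameters, including AUC0−inf, came from a noncompartmental model.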

[2] = Elimination half life in fasted human at 300 mg, po administered as single dose; type: ADME, organism-based; conditions: in vivo, read-out: beta t1/2 (converted)
Procedure, shortened: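 Healthy volunteers (12; six of each sex) in a three-period Latin-square crossover. Each received single oral doses of 300, 600 and 900 mg under fasting conditions, with a 1-week washout between doses. Parameters from a noncompartmental model.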

[3] = AUC (0 to infinity) in fasted human at 600 mg, po administered as single dose; type: ADME, organism-based; set-up: dose 600 mg, route oral, time infinity; conditions: plasma; procedure, shortened: as §1
[4] = Cmax in human at 900 mg, po administered as single dose at 30 mins post fat meal; type: ADME, organism-based; set-up: dose 900 mg, route oral; conditions: in vivo
Procedure, shortened: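 Crossover study in 12 subjects (six of each sex). Each got a single oral 900 mg dose either fasted or 30 min after a fat-containing meal.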

[5] = Tmax in human at 800 mg, po administered as single dose with meal measured on day 1; type: ADME, organism-based; conditions: in vivo
Procedure, shortened: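 Randomized, double-blind, placebo-controlled multiple-dose study in 32 healthy subjects, half male and half female. Dosing was 600 or 800 mg orally with a meal, 28 doses over 15 days. A single dose was given on days 1 and 15 for full PK, with Q12h (BID) dosing on days 2−14.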

[6] = Cmax in human at 800 mg, po administered as single dose with meal measured on day 15; type: ADME, organism-based; set-up: dose 800 mg, route oral; conditions: in vivo
Procedure, shortened: (§2)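 Randomized, double-blind, placebo-controlled multiple-dose study in 32 healthy subjects, half male and half female. Each dose was taken with a meal, at 600 or 800 mg, 28 doses over 15 days. A single dose on days 1 and 15 gave full PK; BID (Q12h) dosing ran on days 2–14.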

[7] = AUC (0 to 24 hrs) in human at 800 mg, po administered as single dose with meal measured on day 15; type: ADME, organism-based; set-up: dose 800 mg, time < 24 hr, route oral; conditions: plasma
Procedure, shortened: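 Randomized, double-blind, placebo-controlled multiple-dose study in 32 healthy subjects (half male, half female). Subjects took 28 oral doses of 600 or 800 mg over 15 days, each with a meal. A single dose was given on days 1 and 15 for full PK, and doses were given Q12h from day 2 to day 14. AUC0−24 was measured on days 1 and 15.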

Homo sapiens = test: Toxicity in human assessed as change in RBC count at 600 to 800 mg, po administered as single dose with meal on day 1 and day 15 followed by bid with meal on day 2 to day 14 measured during compound treatment; type: organism-based; conditions: in vivo
Canis familiaris [8] = organism: Canis familiaris; test: Drug uptake in dog measured over 7 days; type: ADME, organism-based, Canis lupus familiaris; conditions: in vivo, 168 h
Rattus norvegicus [9] = test: Toxicity in female rat assessed as effect on RBC count at 20 mg/kg/day, po bid administered for 4 weeks (reference value: 7.28 x 10^12/L); type: organism-based; set-up: route oral; conditions: in vivo, 672 h
Rattus norvegicus [10] = test: Toxicity in female rat assessed as effect on lymphocyte count at 20 mg/kg/day, po bid administered for 4 weeks (reference value: 74.8%); type: organism-based; set-up: route oral; conditions: in vivo, 672 h
Rattus norvegicus [11] = test: Toxicity in female rat assessed as effect on WBC count at 200 to 300 mg/kg/day, po bid administered for 4 weeks (reference value: 3.66 x 10^9/L); type: organism-based; set-up: route oral; conditions: in vivo, 672 h
Rattus norvegicus [12] = test: Toxicity in female rat assessed as effect on mean corpuscular volume at 200 to 300 mg/kg/day, po bid administered for 4 weeks (reference value: 53.72 fL); type: organism-based; set-up: route oral; conditions: in vivo, 672 h
Cytochrome P450 2E1 = Cytochrome P450 2E1 (Homo sapiens, UniProt P05181); test: Inhibition of CYP2E1 (unknown origin); type: ADME
Sequence of Cytochrome P450 2E1 (P05181 whole entry): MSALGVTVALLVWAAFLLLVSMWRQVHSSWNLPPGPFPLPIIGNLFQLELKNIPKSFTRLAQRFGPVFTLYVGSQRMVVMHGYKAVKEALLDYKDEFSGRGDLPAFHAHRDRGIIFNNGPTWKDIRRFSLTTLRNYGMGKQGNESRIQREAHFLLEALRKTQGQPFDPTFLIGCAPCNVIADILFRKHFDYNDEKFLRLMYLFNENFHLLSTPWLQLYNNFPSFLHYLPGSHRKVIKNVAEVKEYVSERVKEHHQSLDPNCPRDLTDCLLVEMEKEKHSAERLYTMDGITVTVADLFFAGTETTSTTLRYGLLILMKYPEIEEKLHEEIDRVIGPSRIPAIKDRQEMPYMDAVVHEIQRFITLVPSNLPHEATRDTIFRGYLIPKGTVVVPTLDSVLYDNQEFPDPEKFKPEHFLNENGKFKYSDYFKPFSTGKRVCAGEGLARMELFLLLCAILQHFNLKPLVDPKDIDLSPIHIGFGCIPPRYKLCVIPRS

[13] = Clastogenicity in CHL cells assessed as induction of structural chromosomal aberration at 25 to 200 ug/mL measured over 24 hrs in presence of metabolic activation; type: toxicity, cell-based, Cricetulus griseus; conditions: chinese hamster
Procedure, shortened: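 Chinese hamster lung cells scored for structural chromosome aberrations with or without metabolic activation. Exposure was 50–400 μg/mL over 6 h, or 25–200 μg/mL over 24 h.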

[14] = Clastogenicity in CHL cells assessed as induction of structural chromosomal aberration at 25 to 200 ug/mL measured over 24 hrs in absence of metabolic activation; type: toxicity, cell-based, Cricetulus griseus; conditions: chinese hamster
Procedure, shortened: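 Chromosomal aberration test in Chinese hamster lung cells, run with and without metabolic activation. Exposure was 50−400 μg/mL for 6 h or 25−200 μg/mL for 24 h, and structural chromosome aberrations were scored.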

Staphylococcus aureus [15] = test: Antibacterial activity against methicillin-resistant Staphylococcus aureus; type: functional
Streptococcus pneumoniae [16] = test: Bactericidal activity against penicillin-resistant Streptococcus pneumoniae; type: functional
Streptococcus agalactiae = test: Antibacterial activity against Streptococcus agalactiae; type: functional
Streptococcus anginosus = test: Antibacterial activity against Streptococcus anginosus; type: functional
Staphylococcus aureus [17] = test: Antibacterial activity against Staphylococcus aureus measured after 6 serial passages; type: functional
Staphylococcus aureus [18] = test: Antibacterial activity against methicillin-resistant Staphylococcus aureus isolate 0612; type: functional
[19] = Cmax in human at 600 mg, po administered as single dose with meal measured on day 1; type: ADME, organism-based; set-up: dose 600 mg, route oral; conditions: in vivo; procedure, shortened: as §2
Streptococcus pneumoniae [20] = test: Antibacterial activity against penicillin intermediate-sensitive Streptococcus pneumoniae ATCC 49619 clinical isolate in po dosed mouse systemic infection model; type: functional; conditions: ATCC 49619, po
Staphylococcus aureus [21] = test: Antibacterial activity against methicillin-resistant Staphylococcus aureus isolate 0605 in mouse thigh infection model assessed as reduction of log10 CFU per thigh at 5 mg/kg, po; type: functional
[22] = Tmax in po dosed mouse; type: ADME, organism-based; conditions: in vivo
[23] = Tmax in po dosed rat; type: ADME, organism-based; conditions: in vivo
Canis familiaris [24] = test: Dose normalized Cmax in po dosed dog; type: ADME, organism-based, Canis lupus familiaris; conditions: in vivo
[25] = Half life in po dosed mouse; type: ADME, organism-based; conditions: in vivo
[26] = Oral bioavailability in mouse; type: ADME, organism-based; conditions: in vivo
[27] = Oral bioavailability in rat; type: ADME, organism-based; conditions: in vivo
[28] = Tmax in male rat at 5 mg/kg, po; type: ADME, organism-based; set-up: dose 5 mg/kg, route oral; conditions: in vivo
Procedure, shortened: (§3)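 Male and female rats received single oral doses of 5, 15 or 45 mg/kg, with 5 mg/kg iv as a reference arm. Tmax was read from the plasma concentration–time profile for each gender.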

[29] = Tmax in male rat at 15 mg/kg, po; type: ADME, organism-based; set-up: dose 15 mg/kg, route oral; conditions: in vivo; procedure, shortened: as §3
[30] = Cmax in female rat at 15 mg/kg, po; type: ADME, organism-based; set-up: dose 15 mg/kg, route oral; conditions: in vivo
[31] = Half life in male rat at 5 mg/kg, po; type: ADME, organism-based; set-up: dose 5 mg/kg, route oral; conditions: in vivo
[32] = Half life in male rat at 15 mg/kg, po; type: ADME, organism-based; set-up: dose 15 mg/kg, route oral; conditions: in vivo
[33] = Half life in female rat at 45 mg/kg, po; type: ADME, organism-based; set-up: dose 45 mg/kg, route oral; conditions: in vivo
[34] = AUC (0 to t) in female rat at 15 mg/kg, po; type: ADME, organism-based; set-up: dose 15 mg/kg, route oral; conditions: plasma
Procedure, shortened: (§4)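 Rat PK by gender, with single oral doses of 5, 15 and 45 mg/kg and an iv dose of 5 mg/kg. Tmax, Cmax, T1/2 and AUC0−t were reported per gender.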

[35] = AUC (0 to t) in female rat at 45 mg/kg, po; type: ADME, organism-based; set-up: dose 45 mg/kg, route oral; conditions: plasma; procedure, shortened: as §4
[36] = AUC (0 to t) in male rat at 5 mg/kg, iv; type: ADME, organism-based; set-up: dose 5 mg/kg, route intravenous; conditions: plasma; procedure, shortened: as §4
[37] = AUC (0 to t) in female rat at 5 mg/kg, iv; type: ADME, organism-based; set-up: dose 5 mg/kg, route intravenous; conditions: plasma; procedure, shortened: as §4

O=C1C=CN(c2c(F)cc(N3C[C@H](CNc4ccon4)OC3=O)c(F)c2F)CC1 [CONTEZOLID]
AUC(0-inf) [1]: 29200 ng·h/mL | half-life [2]: 2.18 h | AUC(0-inf) [3]: 48300 ng·h/mL | Cmax [4]: 42300 ng/mL | Tmax [5]: 0.85 h | Cmax [6]: 26400 ng/mL | AUC(0-t) at 24 h [7]: 90400 ng·h/mL | Activity (Homo sapiens): Non-toxic | Drug uptake (Canis familiaris [8]): Not Active | Activity (Rattus norvegicus [9]): 6.82 ×10¹² /L | Activity (Rattus norvegicus [10]): 83.4% | Activity (Rattus norvegicus [11]): 2.72 ×10⁹ /L | Activity (Rattus norvegicus [12]): 53.02 fL | pIC50 (Cytochrome P450 2E1): 5.02 | Activity [13]: Non-toxic | Activity [14]: Non-toxic | MIC90 (Staphylococcus aureus [15]): 0.5 µg/mL (≈ 1.22 µM) | MIC50 (Streptococcus pneumoniae [16]): 0.5 µg/mL (≈ 1.22 µM) | MIC90 (Streptococcus pneumoniae [16]): 0.5 µg/mL (≈ 1.22 µM) | MIC50 (Streptococcus agalactiae): 1 µg/mL (≈ 2.45 µM) | MIC90 (Streptococcus agalactiae): 1 µg/mL (≈ 2.45 µM) | MIC50 (Streptococcus anginosus): 0.5 µg/mL (≈ 1.22 µM) | MIC90 (Streptococcus anginosus): 1 µg/mL (≈ 2.45 µM) | MIC (Staphylococcus aureus [17]): 2 µg/mL (≈ 4.9 µM) | MIC (Staphylococcus aureus [18]): 2 µg/mL (≈ 4.9 µM) | Cmax [19]: 20300 ng/mL | ED50 (Streptococcus pneumoniae [20]): 8.1 mg/kg | deltalog10CFU (Staphylococcus aureus [21]): 2.45 | Tmax [22]: 0.5 h | Tmax [23]: 0.5 h | Cmax/dose (Canis familiaris [24]): 259 ng/mL/(mg/kg) | half-life [25]: 1 h | bioavailability [26]: 69% | bioavailability [27]: 109% | Tmax [28]: 0.5 h | Tmax [29]: 1 h | Cmax [30]: 17200 ng/mL | half-life [31]: 1.08 h | half-life [32]: 1.18 h | half-life [33]: 1.87 h | AUC(0-t) [34]: 64700 ng·h/mL | AUC(0-t) [35]: 230000 ng·h/mL | AUC(0-t) [36]: 12900 ng·h/mL | AUC(0-t) [37]: 25200 ng·h/mL
